Legend:
[1] = Oral bioavailability in BALB/c mouse at 10 mg/kg; format: ADME, organism-based; details: in vivo
Method in brief: (§1)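 Male BALB/c mice (20-25 g), fasted overnight. IV bolus 5 mg/kg in 20% NMP/35% PEG 400/10% PG/35% water; oral gavage 10 mg/kg in PEG 400. Retro-orbital blood at 0.05 (iv only), 0.25, 0.5, 1, 3, 6, 8 and 24 h; three mice per time point, giving a composite profile. Plasma analysed by LC/MS/MS.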

[2] = Cmax in BALB/c mouse at 5 mg/kg, iv and 10 mg/kg, po; format: ADME, organism-based; details: in vivo; method in brief: as §1
[3] = Permeability of the compound in human Caco-2 cells; format: ADME, cell-based; details: read-out: permeability
Hepatocyte [4] = assay: Metabolic stability in human hepatocytes assessed as metabolic rate per million cells; format: ADME, cell-based
[5] = Tmax in BALB/c mouse at 5 mg/kg, iv and 10 mg/kg, po; format: ADME, organism-based; details: in vivo; method in brief: as §1
[6] = Half life in BALB/c mouse at 5 mg/kg, iv and 10 mg/kg, po; format: ADME, organism-based; details: in vivo; method in brief: as §1
[7] = Mean residence time in BALB/c mouse at 5 mg/kg, iv and 10 mg/kg, po; format: ADME, organism-based; details: in vivo; method in brief: as §1
[8] = Clearance in BALB/c mouse at 5 mg/kg, iv and 10 mg/kg, po; format: ADME, organism-based; details: in vivo; method in brief: as §1
[9] = Volume of distribution at steady state in BALB/c mouse at 5 mg/kg, iv and 10 mg/kg, po; format: ADME, organism-based; details: in vivo, read-out: Vdss; method in brief: as §1
[10] = AUC (0 to 8 hrs) in BALB/c mouse at 5 mg/kg, iv and 10 mg/kg, po; format: ADME, organism-based; details: plasma; method in brief: as §1
[11] = Oral bioavailability in Sprague-Dawley rat at 10 mg/kg; format: ADME, organism-based; details: in vivo
Method in brief: (§2)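 Male Sprague-Dawley rats (250-300 g), fasted overnight. IV bolus 2.5 mg/kg in 25% NMP/33% PEG 400/9% PG/33% water; oral gavage 10 mg/kg in PEG 400. Blood sampled at 0.05 (iv only), 0.25, 0.5, 1, 3, 6, 8 and 24 h post dose; composite profile. Plasma stored at -20 °C, then analysed by LC/MS/MS.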

[12] = Cmax in Sprague-Dawley rat at 2.5 mg/kg, iv and 10 mg/kg, po; format: ADME, organism-based; details: in vivo; method in brief: as §2
[13] = Tmax in Sprague-Dawley rat at 2.5 mg/kg, iv and 10 mg/kg, po; format: ADME, organism-based; details: in vivo; method in brief: as §2
[14] = Half life in Sprague-Dawley rat at 2.5 mg/kg, iv and 10 mg/kg, po; format: ADME, organism-based; details: in vivo; method in brief: as §2
[15] = Mean residence time in Sprague-Dawley rat at 2.5 mg/kg, iv and 10 mg/kg, po; format: ADME, organism-based; details: in vivo; method in brief: as §2
[16] = Clearance in Sprague-Dawley rat at 2.5 mg/kg, iv and 10 mg/kg, po; format: ADME, organism-based; details: in vivo; method in brief: as §2
[17] = Volume of distribution at steady state in Sprague-Dawley rat at 2.5 mg/kg, iv and 10 mg/kg, po; format: ADME, organism-based; details: in vivo, read-out: Vdss; method in brief: as §2
[18] = AUC (0 to 24 hrs) in Sprague-Dawley rat at 2.5 mg/kg, iv and 10 mg/kg, po; format: ADME, organism-based; details: plasma; method in brief: as §2
[19] = Metabolic stability in mouse liver microsomes assessed as metabolic rate; format: ADME, Microsome
Liver microsomes [20] = assay: Metabolic stability in rat liver microsomes assessed as metabolic rate; format: ADME, Microsome
Liver microsomes [21] = assay: Metabolic stability in human liver microsomes assessed as metabolic rate; format: ADME, Microsome
[22] = Metabolic stability in mouse hepatocytes assessed as metabolic rate per million cells; format: ADME, cell-based, Hepatocyte
Hepatocyte [23] = assay: Metabolic stability in rat hepatocytes assessed as metabolic rate per million cells; format: ADME, cell-based

Compound: CCCNC(=O)c1cn2ncnc(Nc3cc(C(=O)NC4CC4)ccc3C)c2c1C [BMS-582949]
- bioavailability [1]: 90%
- Cmax [2]: 15.3 µM
- Papp [3]: 9.1 ×10⁻⁶ cm/s
- Stability (Hepatocyte [4]): 0.015 nmol/min/million cells
- Tmax [5]: 1 h
- half-life [6]: 156 min
- MRT [7]: 3.3 h
- clearance [8]: 4.4 mL/min/kg
- Vd [9]: 0.9 L/kg
- AUC(0-t) [10]: 75.5 µM·h
- bioavailability [11]: 60%
- Cmax [12]: 7 µM
- Tmax [13]: 1.5 h
- half-life [14]: 240 min
- MRT [15]: 3.4 h
- clearance [16]: 5.4 mL/min/kg
- Vd [17]: 1.1 L/kg
- AUC(0-t) [18]: 45.4 µM·h
- Stability [19]: 0.011 nmol/min/mg
- Stability (Liver microsomes [20]): 0.008 nmol/min/mg
- Stability (Liver microsomes [21]): 0.013 nmol/min/mg
- Stability [22]: 0.006 nmol/min/million cells
- Stability (Hepatocyte [23]): 0.015 nmol/min/million cells

Compound: CCNC(=O)c1cn2ncnc(Nc3cc(C(=O)NOC)ccc3C)c2c1C
- Papp [3]: 0.5 ×10⁻⁶ cm/s

From ChEMBL document CHEMBL1250528 (J Med Chem, 2010)
